KCC2 mod = modulators of human KCC2 chloride dependent transport | AID 1456 | KCC2 cells, thallium flux FluoZin-2 fluorescence | B-score of Tl+ flux slope (higher = more flux/activation; lower = inhibition) at 10 µM | actives 2.2% (n = 190,000);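 active means thallium flux slope and its plate-corrected score both differing from the plate sample mean at a set confidence after two filtering rounds, in either direction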;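 further: slope of fluorescence scaled to starting intensity during 10 to 20 s after thallium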
Target sequence (Q9H2X9 whole entry, looked up): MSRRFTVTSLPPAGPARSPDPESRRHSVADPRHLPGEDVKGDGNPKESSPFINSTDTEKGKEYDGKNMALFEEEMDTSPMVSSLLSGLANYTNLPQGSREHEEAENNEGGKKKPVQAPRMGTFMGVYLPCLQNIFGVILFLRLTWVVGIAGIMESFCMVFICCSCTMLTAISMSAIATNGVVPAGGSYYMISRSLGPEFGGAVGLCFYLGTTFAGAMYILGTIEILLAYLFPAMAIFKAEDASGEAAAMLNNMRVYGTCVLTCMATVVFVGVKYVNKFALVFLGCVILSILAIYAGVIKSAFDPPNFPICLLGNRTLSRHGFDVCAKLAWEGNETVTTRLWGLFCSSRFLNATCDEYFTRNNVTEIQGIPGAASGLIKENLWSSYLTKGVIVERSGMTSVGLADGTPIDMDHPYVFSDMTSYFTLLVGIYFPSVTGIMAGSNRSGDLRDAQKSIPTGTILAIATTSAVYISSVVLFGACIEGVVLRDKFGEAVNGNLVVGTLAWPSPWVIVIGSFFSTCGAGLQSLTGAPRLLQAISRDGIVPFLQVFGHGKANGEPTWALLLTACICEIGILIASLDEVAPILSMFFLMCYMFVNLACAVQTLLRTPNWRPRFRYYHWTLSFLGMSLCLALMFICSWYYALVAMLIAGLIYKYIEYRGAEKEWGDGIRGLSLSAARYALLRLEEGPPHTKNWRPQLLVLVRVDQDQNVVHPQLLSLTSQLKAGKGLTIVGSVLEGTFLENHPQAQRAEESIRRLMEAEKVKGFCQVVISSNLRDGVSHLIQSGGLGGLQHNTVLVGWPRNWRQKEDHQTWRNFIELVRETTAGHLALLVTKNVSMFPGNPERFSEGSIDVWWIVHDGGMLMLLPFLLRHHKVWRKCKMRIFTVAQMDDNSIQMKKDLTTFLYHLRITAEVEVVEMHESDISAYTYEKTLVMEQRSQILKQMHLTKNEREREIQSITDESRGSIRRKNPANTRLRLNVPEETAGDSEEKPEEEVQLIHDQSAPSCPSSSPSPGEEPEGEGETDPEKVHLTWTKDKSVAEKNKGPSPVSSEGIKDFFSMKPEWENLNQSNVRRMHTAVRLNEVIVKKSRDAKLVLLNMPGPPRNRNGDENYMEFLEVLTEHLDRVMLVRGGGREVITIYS
Rad51 HR inh = Rad51 (human) homologous recombination inhibition; Q06609; hRad51 DNA strand exchange, fluorescence dequenching; inhibition, % at 10 µM; actives 0.085% (n = 200,000); AID 1385;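 active means inhibition above 40% at the single screening dose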
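Material: Human Rad51 nucleoprotein filaments preassembled on unlabelled ssDNA | Also added: Labelled 47-mer dsDNA for strand exchange | Dosing: Single dose, 10 µM final compound | Schedule: 30-min compound preincubation and 15-min exchange, both room temperature | Technique: Fluorescence dequenching at 485/520 nm | Measure: Percent inhibition relative to plate controls and blanks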
ROMK primary = human ROMK K+ channel modulation, primary screen; P48048; Tet-inducible ROMK, thallium flux fluorescence; actives lie on both sides; B-score at 10 µM; actives 2% (n = 130,000); AID 1918;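 active means signal ratio slope over the read window, or its plate-corrected B-score, at least 3 SD from the plate mean, either direction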;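 further: B-score of the F/F0 ratio slope over 7 to 12 s after thallium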
PKD1 kinase inh = PKD1 (human) kinase inhibition; Q15139; PKD1 kinase fluorescence polarization assay; inhibition, % (no concentration beside the values); actives 0.056% (n = 200,000); AID 797; in the data active means inhibition above about 50%
KCC2 secondary = confirmation of human KCC2 transport modulators; actives 15% (n = 3,700); shares compounds with KCC2 mod; HEK293-KCC2, thallium flux, FluoZin2 fluorescence; stronger effect = higher value; normalised thallium flux (F/F0 slope) at 10 µM;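 active means thallium flux slope above the same plate's solvent-only control mean plus 3 SD; inconclusive means the two replicate wells disagree; inactive means no significant difference from solvent-only control wells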
KCC2 bumet counter = bumetanide-insensitive thallium flux in KCC2 cells with ouabain, counter-screen; HEK293-KCC2 + bumetanide/ouabain, thallium flux FluoZin2; stronger effect = higher value; actives 49% (n = 3,700); shares compounds with KCC2 mod; normalized thallium flux at 10 µM;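 active means thallium entry rate above the same plate's blocked-transporter control wells by more than 3 SD; inconclusive means the two repeat wells disagree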;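 further: raw slope of fluorescence over initial fluorescence between 10 and 20 s after thallium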
KCC2 secondary2 = confirmation of human KCC2 transport modulators | shares compounds with KCC2 mod | HEK293-KCC2, thallium flux FluoZin2 fluorescence; actives lie on both sides; F/F0 rise rate, 10–20 s post-thallium | normalized thallium flux at 10 µM | actives 23% (n = 3,700) | AID 1715;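 active means thallium flux slope more than 3 SD above or below the plate's solvent-only control mean, mostly below; inconclusive means the two repeat wells disagreed; inactive means no significant shift from solvent-only controls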
HEK counter1 = parental HEK flux effect, counter-screen; shares compounds with KCC2 mod; HEK293 parental cells, thallium flux FluoZin2, ouabain; baseline-ratio fluorescence slope, 10–20 s after thallium; thallium flux rate (normalised fluorescence) at 10 µM; actives 46% (n = 3,700); AID 1716;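 active means thallium flux rate significantly above the same plate's solvent-only control wells, beyond their mean plus 3 SD; inconclusive means the two replicate wells gave conflicting results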
KCC2 retest ouab = confirmation of human KCC2 modulators with ouabain; shares compounds with KCC2 mod; HEK293-KCC2, thallium flux FluoZin2 fluorescence; bidirectional: low = inhibitor, high = activator; raw Tl+ flux slope (below DMSO = inhibition, above = activation) at 10 µM; actives 48% (n = 3,700);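 active means thallium flux slope beyond 3 SD from same-plate DMSO control mean in most replicates, usually higher, sometimes lower; inconclusive means repeat tests gave conflicting results; inactive means no significant difference from controls in most replicates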;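 further: slope of initial-normalized fluorescence between seconds 10 and 20 after thallium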
HEK counter2 = parental HEK flux effect, counter-screen 2; shares compounds with KCC2 mod; HEK293 parental, thallium flux FluoZin-2 fluorescence slope; thallium flux slope at 10 µM; actives 33% (n = 3,700); AID 1718;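 active means thallium flux slope above the same plate's solvent-control mean plus 3 SD in both duplicate wells; inconclusive means duplicate wells that disagreed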;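 further: run without ouabain in cells lacking the KCC2 cotransporter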
Large screens that a line does not name were inactive (follow-up assays come after a bar, where shown). Most compounds without a hit are left out; they make up all but 3% or so of the library.

O=C(CSc1nnc(-c2ccccc2)n1-c1ccccc1)c1cccs1	none (no result: Rad51 HR inh)
O=C(CSc1nc2cc(Cl)ccc2s1)c1ccco1	KCC2 mod 13 (no result: ROMK primary) | KCC2 secondary 0.025 | KCC2 bumet counter 0.036 | KCC2 secondary2 0.043 | HEK counter1 0.03 | KCC2 retest ouab 0.036 | HEK counter2 0.033
Cc1ccc(-n2c(COc3cccc(C)c3)n[nH]c2=S)cc1	KCC2 mod 5.62 (no result: ROMK primary) | KCC2 secondary inactive | KCC2 bumet counter 0.0645 | KCC2 secondary2 inactive | HEK counter1 0.0164 | KCC2 retest ouab 0.0364 | HEK counter2 0.021
O=C(NN1C(=O)c2ccccc2NC1c1ccc([N+](=O)[O-])o1)c1ccc([N+](=O)[O-])cc1 (stereo not given)	none
O=C(CSc1nc2ccccc2[nH]1)N1CCN(c2ccc(F)cc2)CC1	none (no result: KCC2 mod)
COc1ccc2c(c1)C(=O)[C@@H](O)[C@H](c1ccc(OC)c(Br)c1)O2	KCC2 mod 5.96 | KCC2 secondary inactive | KCC2 bumet counter 0.0137 | KCC2 secondary2 inactive | HEK counter1 0.0198 | KCC2 retest ouab inconclusive | HEK counter2 inactive
CC(C)N(C(=O)COC(=O)CNC(=O)c1ccc(Br)cc1)c1ccccc1	none (no result: ROMK primary)
CCc1ccccc1OCC(=O)NC1CCCC1	none (no result: ROMK primary)
O=C1NCC(O)=C1C=NCCO	none (no result: KCC2 mod, ROMK primary) | KCC2 secondary inactive | KCC2 bumet counter inactive | KCC2 secondary2 inactive | HEK counter1 inactive | KCC2 retest ouab inactive | HEK counter2 inactive
COc1cc(Cl)c(C)cc1NC(=O)CN(C)Cc1cccc(OC)c1OC	KCC2 mod -3.6 | KCC2 secondary inactive | KCC2 bumet counter inactive | KCC2 secondary2 inactive | HEK counter1 0.0061 | KCC2 retest ouab inactive | HEK counter2 inconclusive
O=C(c1cccc(S(=O)(=O)NCc2ccccc2)c1)N1CCN(Cc2ccccc2)CC1	KCC2 mod -2.7 | KCC2 secondary inactive | KCC2 bumet counter 0.0061 | KCC2 secondary2 inactive | HEK counter1 inactive | KCC2 retest ouab inactive | HEK counter2 inactive
O=c1[nH]c(Cc2ccccc2)nc2scc(-c3ccccc3)c12	none
O=C(CSc1nnnn1Cc1ccccc1)c1ccccc1	KCC2 mod -3.2 (no result: ROMK primary) | KCC2 secondary inactive | KCC2 bumet counter inactive | KCC2 secondary2 inactive | HEK counter1 inactive | KCC2 retest ouab inconclusive | HEK counter2 inactive
Cc1c(-c2n[nH]c(=S)n2-c2ccc(Br)cc2)nnn1-c1ccc(Cl)cc1	KCC2 mod 5.4 | KCC2 secondary inactive | KCC2 bumet counter 0.024 | KCC2 secondary2 inactive | HEK counter1 0.01 | KCC2 retest ouab inactive | HEK counter2 inconclusive
COc1ccccc1CN(C)CC(=O)Nc1ccc(Cl)cc1F	none
CC(=O)CSc1ncnc2sc3c(c12)CCCC3	none (no result: Rad51 HR inh)
Cc1cc(C(=O)COC(=O)CCc2nc3ccccc3s2)c(C)n1C	KCC2 mod -3.2 (no result: ROMK primary) | KCC2 secondary inactive | KCC2 bumet counter inconclusive | KCC2 secondary2 0.0228 | HEK counter1 inactive | KCC2 retest ouab 0.0156 | HEK counter2 inactive
Cc1ccc(C)c(C2=NNC(=NCc3ccccc3)SC2)c1	KCC2 mod 8.94 | KCC2 secondary inactive | KCC2 bumet counter 0.0385 | KCC2 secondary2 inactive | HEK counter1 inconclusive | KCC2 retest ouab 0.0328 | HEK counter2 inconclusive
COC(=O)CSc1nnc(SCc2ccccc2)s1	none (no result: KCC2 mod) | KCC2 secondary inactive | KCC2 bumet counter inconclusive | KCC2 secondary2 0.0213 | HEK counter1 0.00598 | KCC2 retest ouab 0.0118 | HEK counter2 inactive
CN(N)C(=S)Nc1ccc(F)cc1	none (no result: ROMK primary)
Cc1ccc(-c2nn(-c3ccccc3)cc2/C=N/NC(=O)c2ccc(Br)o2)cc1	KCC2 mod 3.16 (no result: ROMK primary) | KCC2 secondary inactive | KCC2 bumet counter 0.00663 | KCC2 secondary2 inactive | HEK counter1 0.0101 | KCC2 retest ouab inactive | HEK counter2 0.0136
NC(=S)Nc1nc2ccccc2s1	KCC2 mod 102 | KCC2 secondary 0.041 | KCC2 bumet counter 0.087 | KCC2 secondary2 0.051 | HEK counter1 0.057 | KCC2 retest ouab 0.056 | HEK counter2 0.061
NS(=O)(=O)c1ccc2c(c1)C1C=CCC1C(C1CC=CCC1)N2 (stereo not given)	KCC2 mod 4.7 | KCC2 secondary inactive | KCC2 bumet counter inactive | KCC2 secondary2 inactive | HEK counter1 inactive | KCC2 retest ouab inactive | HEK counter2 inactive
CC1=CN2C(=N)/C(=C/c3ccc(C)o3)C(=O)N=C2S1	KCC2 mod 8.8 (no result: ROMK primary) | KCC2 secondary inactive | KCC2 bumet counter 0.028 | KCC2 secondary2 inactive | HEK counter1 0.013 | KCC2 retest ouab inactive | HEK counter2 inconclusive
Cc1cc(S(=O)(=O)N(C)CCc2ccccc2)ccc1-n1cnnn1	KCC2 mod -4.6 (no result: ROMK primary) | KCC2 secondary inactive | KCC2 bumet counter inactive | KCC2 secondary2 0.024 | HEK counter1 inactive | KCC2 retest ouab 0.016 | HEK counter2 inactive
Cc1cc(NC(=O)CCc2ccccc2)c([N+](=O)[O-])cc1C	none
C=CCN(C(=O)c1ccccn1)C(C(=O)NCc1ccccc1)c1ccccc1F (stereo not given)	none
COC(CNC(=O)[C@H](CSCc1ccccc1)N1Cc2ccccc2C1=O)OC	none (no result: ROMK primary)
Cc1ccc(Nc2nnc(SCC(=O)c3ccc(Br)s3)s2)c(C)c1	KCC2 mod -3.9 (no result: ROMK primary) | KCC2 secondary inactive | KCC2 bumet counter inconclusive | KCC2 secondary2 inconclusive | HEK counter1 inactive | KCC2 retest ouab 0.013 | HEK counter2 inactive
S=c1nc(-c2ccccc2)[nH]c2ccc(Br)cc12	KCC2 mod 107 (no result: ROMK primary, PKD1 kinase inh) | KCC2 secondary 0.0253 | KCC2 bumet counter 0.116 | KCC2 secondary2 0.0993 | HEK counter1 0.108 | KCC2 retest ouab 0.108 | HEK counter2 0.0957
CCOC(=O)c1ccc(NS(=O)(=O)c2c(N)n(C)c(=O)n(C)c2=O)cc1	none (no result: KCC2 mod, ROMK primary, PKD1 kinase inh)
O=C(CN(Cc1ccccc1)C(=O)c1csnn1)NCc1ccccc1	none
Cc1ccc2c(Cl)cc(Cl)c(OCC(=O)NCCc3ccccn3)c2n1	none
Cc1ccc(CC(=O)NC(C)CCc2ccccc2)cc1 (stereo not given)	none (no result: ROMK primary)
CNc1nc(C23CC4CC(CC(C4)C2)C3)cs1	none (no result: Rad51 HR inh)
